Source: ChEMBL document CHEMBL4842395, “Design and Synthesis of Oleanolic Acid Trimers to Enhance Inhibition of Influenza Virus Entry” (ACS Med Chem Lett, 2021)
pIC50, pKd: −log10 of the molar value. The source made the active and inactive calls. The rule behind the calls is not given here. Numbered stars: 1 amine (or outer) side, 2 acyl side, 3 side chain; on linkers, the order of the positions; unused ones are H or OH. Bridge positions count the residues as written; N and C are the ends. Square brackets hold non-standard residues; d marks the D form. Peptide text beside a SMILES is read from it. I, II: the chains in the order shown. X1 = O=C(O)C1(OCCCCC(=O)[*:2])C[C@H](O)[C@@H](N[*:1])[C@H]([C@H](O)[C@H](O)CO)O1; X2 = O=C(NCCCCCCN[*:1])c1cc(C(=O)NCCCCCCN[*:2])cc(C(=O)NCCCCCCN[*:3])c1

How the values were obtained:
[1] = biological target: Hemagglutinin (Influenza A virus, UniProt B4URE7); test: Inhibition of CM5 chip immobilized Influenza A virus (A/Viet Nam/1203/2004(H5N1)) HA by SPR method
[2] = tested on: Influenza A virus; test: Antiviral activity against Influenza A virus (A/Hong Kong/4801/2014 (H3N2)) infected in cells assessed as reduction in infected cells; assay type: functional, organism-based
[3] = tested on: Influenza A virus; test: Antiviral activity against Influenza A virus (A/WSN/1933(H1N1)) infected in MDCK cells assessed as reduction in virus-induced cytopathic effect at 100 uM measured after 40 hrs incubation by inverted microscpic imaging analysis; assay type: functional, organism-based
Method in brief: (§1)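 MDCK cells infected with influenza A/WSN/33 (H1N1), with compounds at 100 μM. Viral CPE judged by direct microscopic observation. DMSO served as the negative control and oseltamivir phosphate as the positive control. Triplicate experiments, with standard deviations.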

[4] = Selectivity ratio of CC50 for MDCK cells to IC50 for Influenza A virus A/WSN/33(H1N1) infected in MDCK cells; assay type: toxicity, cell-based; conditions: dog, read-out: Ratio CC50/IC50
Method in brief: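 Selectivity index calculated as CC50 (uninfected MDCK cells, CellTiter-Glo) divided by IC50 (inhibition of A/WSN/33 H1N1-induced CPE in MDCK cells).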

[5] = tested on: Influenza A virus; test: Antiviral activity against Influenza A virus (A/WSN/1933(H1N1)) infected in MDCK cells assessed as s reduction in virus-induced cytopathic effect after 40 hrs incubation by CellTiter-Glo assay; assay type: functional, organism-based
Method in brief: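 CPE-based dose–response in MDCK cells infected with A/WSN/33 (H1N1), using the CellTiter-Glo viability read-out. Medium with 1% DMSO was the negative control and oseltamivir phosphate the positive control. IC50 is the concentration giving 50% inhibition of virus-induced CPE. Means of duplicate samples from three independent experiments.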

[6] = Cytotoxicity against MDCK cells assessed as reduction in cell viability by CellTiter-Glo assay; assay type: cell-based, Canis lupus familiaris; conditions: dog
Method in brief: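 Viability of normal, uninfected MDCK cells measured by CellTiter-Glo. Medium containing 1% DMSO was the negative control. CC50 is the concentration that reduces viability by 50%.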

[7] = Selectivity index, ratio of CC50 for MDCK cells to IC50 for antiviral activity against Influenza A virus (B/Sichuan/531/2018(Victoria)); assay type: toxicity; conditions: dog, read-out: Ratio CC50/IC50
[8] = Selectivity index, ratio of CC50 for MDCK cells to IC50 for antiviral activity against Influenza A virus (A/Hong Kong/4801/2014 (H3N2)); assay type: toxicity; conditions: dog, read-out: Ratio CC50/IC50
[9] = tested on: Influenza A virus; test: Antiviral activity against Influenza A virus (A/WSN/1933(H1N1)) infected in MDCK cells assessed as inhibition of virus-induced cytopathic effect at 100 uM measured after 40 hrs incubation by inverted microscpic imaging analysis; assay type: functional; method in brief: as §1
[10] = tested on: Influenza B virus; test: Antiviral activity against Influenza B virus (B/Sichuan/531/2018(Victoria)) infected in cells assessed as reduction in infected cells; assay type: functional, organism-based
[11] = biological target: Hemagglutinin (Influenza A virus (A/Puerto Rico/8/1934(H1N1))) (UniProt P03452); test: Inhibition of hemagglutinin in compound-pretreated Influenza A virus (A/WSN/1933(H1N1)) infected in chicken RBC assessed as reduction in virus-induced agglutination measured after 25 mins; assay type: cell-based; conditions: Erythrocyte
Method in brief: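 Hemagglutination inhibition: virus pretreated with compound, then chicken erythrocytes added and incubated a further 25 min at room temperature. Anti-HA antibody served as the positive control.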

[12] = tested on: Influenza A virus; test: Antiviral activity against Influenza A virus (A/WSN/1933(H1N1)) infected in MDCK cells assessed as suppression of M2 protein expression at early stage of infection measured after 2 hrs post infection by Western blot analysis; assay type: functional
Method in brief: (§2)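 Time-of-addition study in MDCK cells infected with A/WSN/33 (H1N1). Compound was present during one of five windows: 0–10, 0–2, 2–5, 5–8 or 8–10 h, corresponding to entry (0–2 h), replication/translation (2–8 h) and release (8–10 h). M2 and NP protein levels were compared with a DMSO control.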

[13] = biological target: Hemagglutinin (Influenza A virus (A/Puerto Rico/8/1934(H1N1)), UniProt P03452); test: Binding affinity to CM5 chip immobilized Influenza A virus (A/Michigan/45/2015) (H1N1)) hemagglutin assessed as dissociation constant by surface plasmon resonance assay
[14] = tested on: Influenza A virus; test: Antiviral activity against Influenza A virus (A/WSN/1933(H1N1)) infected in MDCK cells assessed as suppression of NP protein expression measured after 2 hrs post infection by Western blot analysis; assay type: functional; method in brief: as §2

Chain of Hemagglutinin (Influenza A virus (A/Puerto Rico/8/1934(H1N1))) (P03452 whole entry): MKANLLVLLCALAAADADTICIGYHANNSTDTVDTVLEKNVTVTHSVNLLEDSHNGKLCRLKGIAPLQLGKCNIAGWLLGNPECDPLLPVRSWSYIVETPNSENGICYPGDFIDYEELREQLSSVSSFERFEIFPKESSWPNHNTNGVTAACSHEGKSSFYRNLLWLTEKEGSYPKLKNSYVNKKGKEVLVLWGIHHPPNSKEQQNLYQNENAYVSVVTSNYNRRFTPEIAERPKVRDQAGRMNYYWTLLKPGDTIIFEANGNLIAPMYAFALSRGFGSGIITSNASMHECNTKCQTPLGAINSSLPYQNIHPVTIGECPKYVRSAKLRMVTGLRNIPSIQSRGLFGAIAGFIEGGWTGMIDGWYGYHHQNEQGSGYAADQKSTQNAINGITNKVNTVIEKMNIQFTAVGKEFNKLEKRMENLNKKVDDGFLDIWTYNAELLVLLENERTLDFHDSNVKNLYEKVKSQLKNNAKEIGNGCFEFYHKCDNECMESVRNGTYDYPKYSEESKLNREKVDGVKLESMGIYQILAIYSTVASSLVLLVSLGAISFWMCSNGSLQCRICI
Chain of Hemagglutinin (Influenza A virus (A/Puerto Rico/8/1934(H1N1)), UniProt P03452) (P03452 whole entry): as above
Chain of Hemagglutinin (B4URE7 whole entry): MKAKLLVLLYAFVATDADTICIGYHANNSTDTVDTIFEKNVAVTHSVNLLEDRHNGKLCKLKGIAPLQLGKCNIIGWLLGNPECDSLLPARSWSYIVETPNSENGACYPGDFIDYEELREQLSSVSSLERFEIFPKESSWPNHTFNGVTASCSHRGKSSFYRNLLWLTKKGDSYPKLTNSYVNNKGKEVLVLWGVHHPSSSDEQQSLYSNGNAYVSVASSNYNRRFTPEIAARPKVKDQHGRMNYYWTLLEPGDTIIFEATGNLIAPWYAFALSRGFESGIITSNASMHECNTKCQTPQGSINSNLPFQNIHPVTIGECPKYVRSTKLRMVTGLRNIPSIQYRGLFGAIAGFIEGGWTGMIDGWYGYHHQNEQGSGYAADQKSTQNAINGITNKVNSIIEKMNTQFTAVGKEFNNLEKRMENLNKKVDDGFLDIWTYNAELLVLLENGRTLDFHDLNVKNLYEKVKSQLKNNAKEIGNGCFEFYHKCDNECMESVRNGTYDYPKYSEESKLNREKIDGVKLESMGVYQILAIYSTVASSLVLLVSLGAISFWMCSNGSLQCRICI

Row | Structure (SMILES) | pKd [1] | pIC50 [2] | Activity [3] | selectivity ratio [4] | pIC50 [5] | CC50 [6] [nM] | selectivity ratio [7] | selectivity ratio [8] | inhibition at 100 µM [9] [%] | pIC50 [10] | inhibition [11] | inhibition (INH) [12] [%] | pKd [13] | inhibition (INH) [14] [%]
1 | CC(=O)N[C@H]1[C@H]([C@H](O)[C@H](O)CO)OC(OCCCCC(=O)NCC(=O)N[C@@H](CO)C(=O)NCC(=O)N[C@@H](CO)C(=O)N[C@@H](C)C(=O)N[C@@H](CO)C(=O)NCC(=O)N[C@@H](CO)C(=O)NCC(=O)NCCCCCCNC(=O)c2cc(C(=O)NCCCCCCNC(=O)CNC(=O)[C@H](CO)NC(=O)CNC(=O)[C@H](CO)NC(=O)[C@H](C)NC(=O)[C@H](CO)NC(=O)CNC(=O)[C@H](CO)NC(=O)CNC(=O)CCCCOC3(C(=O)O)C[C@H](O)[C@@H](NC(C)=O)[C@H]([C@H](O)[C@H](O)CO)O3)cc(C(=O)NCCCCCCNC(=O)CNC(=O)[C@H](CO)NC(=O)CNC(=O)[C@H](CO)NC(=O)[C@H](C)NC(=O)[C@H](CO)NC(=O)CNC(=O)[C@H](CO)NC(=O)CNC(=O)CCCCOC3(C(=O)O)C[C@H](O)[C@@H](NC(C)=O)[C@H]([C@H](O)[C@H](O)CO)O3)c2)(C(=O)O)C[C@@H]1O (stereo not given in full) (I: Ac-[X1]GSGSASGSG / II: Ac-[X1]GSGSASGSG / III: Ac-[X1]GSGSASGSG; linker I:C-II:C-III:C via X2) | 6.35 |  |  |  |  |  |  |  |  |  |  |  |  | 
2 | CC1(C)CC[C@]2(C(=O)NCCCc3cn(CC(CO)(Cn4cc(CCCNC(=O)[C@]56CCC(C)(C)C[C@H]5C5=CC[C@@H]7[C@@]8(C)CC[C@H](O)C(C)(C)[C@@H]8CC[C@@]7(C)[C@]5(C)CC6)nn4)Cn4cc(CCCNC(=O)[C@]56CCC(C)(C)C[C@H]5C5=CC[C@@H]7[C@@]8(C)CC[C@H](O)C(C)(C)[C@@H]8CC[C@@]7(C)[C@]5(C)CC6)nn4)nn3)CC[C@]3(C)C(=CC[C@@H]4[C@@]5(C)CC[C@H](O)C(C)(C)[C@@H]5CC[C@]43C)[C@@H]2C1 |  | 5.77 | Active | > 323 | 6.51 | > 100000 | > 2.66 | > 58.5 | > 80 | 4.42 | Active |  |  | 
3 | CC1(C)CC[C@]2(C(=O)NCCCCc3cn(Cc4cc(Cn5cc(CCCCNC(=O)[C@]67CCC(C)(C)C[C@H]6C6=CC[C@@H]8[C@@]9(C)CC[C@H](O)C(C)(C)[C@@H]9CC[C@@]8(C)[C@]6(C)CC7)nn5)cc(Cn5cc(CCCCNC(=O)[C@]67CCC(C)(C)C[C@H]6C6=CC[C@@H]8[C@@]9(C)CC[C@H](O)C(C)(C)[C@@H]9CC[C@@]8(C)[C@]6(C)CC7)nn5)c4)nn3)CC[C@]3(C)C(=CC[C@@H]4[C@@]5(C)CC[C@H](O)C(C)(C)[C@@H]5CC[C@]43C)[C@@H]2C1 |  | 5.34 |  | > 435 | 6.64 | > 100000 | > 53.5 | > 21.8 | > 80 | 5.73 |  | >90 | 5.58 | >90
4 | CC1(C)CC[C@]2(C(=O)NCCCc3cn(Cc4cc(Cn5cc(CCCNC(=O)[C@]67CCC(C)(C)C[C@H]6C6=CC[C@@H]8[C@@]9(C)CC[C@H](O)C(C)(C)[C@@H]9CC[C@@]8(C)[C@]6(C)CC7)nn5)cc(Cn5cc(CCCNC(=O)[C@]67CCC(C)(C)C[C@H]6C6=CC[C@@H]8[C@@]9(C)CC[C@H](O)C(C)(C)[C@@H]9CC[C@@]8(C)[C@]6(C)CC7)nn5)c4)nn3)CC[C@]3(C)C(=CC[C@@H]4[C@@]5(C)CC[C@H](O)C(C)(C)[C@@H]5CC[C@]43C)[C@@H]2C1 |  | 5.57 |  | > 263 | 6.42 | > 100000 | > 3.53 | > 37.5 | > 80 | 4.55 |  |  |  | 
